Measurements pooled from the literature.
Values after ≈ are worked out from the molar mass of the structure shown.

O=c1cc(OCCCOc2ccnc(SCc3ccc(F)cc3)n2)c2cc(F)ccc2o1
inhibition (Human coronavirus 229E; cytopathic effect; A549; 6.25 µM): 34.9%

CC1(C)C=Cc2cc(/C=C/C(=O)Nc3ccccc3)ccc2O1
viability (rat Primary cortical neuron; cell growth or viability, MTT; 1 µM, 12 h): 73%

O=C(CCCCCCCCCCOc1ccccc1)CP(=O)(O)O
MIC (Enterococcus faecalis; microbial growth; ATCC33186): 50 µg/mL (≈ 140 µM)

CC(C)[C@H](NC(=O)[C@H](CCCNC(=N)N)NC(=O)N[C@@H](Cc1ccccc1)C(=O)O)C(=O)N[C@H](C=O)CCCNC(=N)N
IC50 (Human coronavirus 229E; viral replication; Huh7.5): 1570 nM

CCOC(=O)C1=C[C@@H](OC(CC)CC)[C@H](NC(C)=O)[C@@H](N)C1
inhibition (Human coronavirus 229E; cytopathic effect; A549; 50 µM): 72.8%

CCCCCCCCCCCCCCCC(=O)NP(=O)(O)O
MIC (Enterococcus faecalis; microbial growth; ATCC33186): 200 µg/mL (≈ 596 µM)

O=C(Cc1ccc2ccccc2c1)N[C@@H](Cc1ccccc1)C(=O)N[C@@H](Cc1ccccc1)C(=O)N[C@H](Cc1ccc(OP(=O)(O)O)cc1)C(=O)O
IC50 (HeLa; cell growth or viability, MTT; 48 h): 428000 nM

CCCCCCCC(=O)NP(=O)(O)O
MIC (Enterococcus faecalis; microbial growth; ATCC33186): > 200 µg/mL

COc1cccc(NC(=O)/C=C/c2ccc3c(c2)C=CC(C)(C)O3)c1
viability (rat Primary cortical neuron; cell growth or viability, MTT; 1 µM, 12 h): 87%

COC1=C2C[C@@H](C)C[C@H](OC)[C@H](O)[C@@H](C)/C=C(\C)[C@H](OC(N)=O)[C@@H](OC)/C=C\C=C(/C)C(=O)NC(=CC1=O)C2=O
IC50 (Human coronavirus 229E; viral replication; Calu-3): 8710 nM

CC[C@H](C)C[C@H](C)CCCCCCCCC(=O)N[C@H]1C[C@@H](O)[C@@H](NCCN)NC(=O)[C@@H]2[C@@H](O)CCN2C(=O)[C@H]([C@H](O)CCN)NC(=O)[C@H]([C@H](O)[C@@H](O)c2ccc(O)cc2)NC(=O)[C@@H]2C[C@@H](O)CN2C(=O)[C@H]([C@@H](C)O)NC1=O
MIC50 (Aspergillus fumigatus; microbial growth, broth dilution; MF5668): 0.016 µg/mL (≈ 0.0146 µM)

CCCCCC/C=C\CCCCCCCCCC(=O)NP(=O)(O)O
MIC (Enterococcus faecalis; microbial growth; ATCC33186): 200 µg/mL (≈ 553 µM)

Nc1ncnc2c([C@@H]3N[C@H](CO)[C@@H](O)[C@H]3O)c[nH]c12
inhibition (Japanese encephalitis virus; viral replication, inhibitor; Vero 76; 0.1 µM): 0%

CC[C@@]1(O)C[C@H](O[C@H]2C[C@H](N(C)C)[C@H](O[C@H]3C[C@H](O)[C@H](O[C@H]4CCC(=O)[C@H](C)O4)[C@H](C)O3)[C@H](C)O2)c2c(cc3c(c2O)C(=O)c2c(O)cccc2C3=O)[C@H]1C(=O)OC
IC50 (Human coronavirus 229E; viral replication; Calu-3): 2340 nM

CCCC(=O)CP(=O)(O)O
MIC (Enterococcus faecalis; microbial growth; ATCC33186): > 200 µg/mL

Cc1cccc(CSc2nccc(OCCOc3cc(=O)oc4ccccc34)n2)c1
inhibition (Human coronavirus 229E; cytopathic effect; A549; 25 µM): 58.1%

COc1ccc(N2CCN(C(=O)/C=C/c3ccc4c(c3)C=CC(C)(C)O4)CC2)cc1
viability (rat Primary cortical neuron; cell growth or viability, MTT; 1 µM, 12 h): 75%

COc1c(C)c2c(c(O)c1C/C=C(\C)CCC(=O)O)C(=O)OC2
IC50 (Human coronavirus 229E; viral replication; Calu-3): 2110 nM
